Reference: ChEMBL document CHEMBL1157097, “Humulane and germacrane sesquiterpenes from Ferula lycia” (J Nat Prod, 2010)

Legend:
[1] = Cytotoxicity against human bone marrow cells by MTT assay; assay type: cell-based; conditions: Bone marrow cell
Outline: (§1)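 Cells grown in RPMI 1640 with 1% glutamine, 1% penicillin/streptomycin and 10% fetal calf serum, then exposed to the sesquiterpenes. Viability was read by MTT. Bone marrow came from three healthy volunteers who gave informed consent. Camptothecin was the positive control for Raji.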

[2] = Cytotoxicity against mouse dasatinib-resistant DA1-3b cells carrying pCDNA3-p210BCR/ABL plasmid by MTT assay; assay type: functional, cell-based; outline: as §1
Raji = test: Cytotoxicity against human Raji cells by MTT assay; assay type: functional, cell-based; outline: as §1
K562 = test: Cytotoxicity against human imitinib-resistant K562 cells by MTT assay; assay type: functional, cell-based; outline: as §1
[3] = Mus musculus, DA1-3b, read-out: IC50
[4] = Homo sapiens, K562, read-out: IC50

For C/C1=C\[C@H](OC(=O)c2ccc(O)cc2)[C@H](C(C)C)CC/C(C)=C/CC1, the IC50 [1] was > 50 µM, the IC50 [2, 3] was 24.7 µM and the IC50 (Raji) was 20.9 µM. The IC50 (K562; [4]) was 25.3 µM.
For COc1cc(C(=O)O[C@H]2/C=C(\C)CC/C=C(\C)CC[C@H]2C(C)C)ccc1O, the IC50 ([2]; da1-3b) was “Not Active” and the IC50 (K562; k562) was “Not Active”.
For CC[C@@]1(O)C(=O)OCc2c1cc1n(c2=O)Cc2cc3ccccc3nc2-1 [CAMPTOTHECIN], the IC50 [2, 3] was 0.03 µM, the IC50 (Raji) was 1 µM and the IC50 (K562; [4]) was 0.002 µM.
With C/C1=C/[C@H](O)C(C)(C)CCC/C(C)=C/C[C@H]1OC(=O)c1ccc(O)cc1 [JUNIFERDIN] the IC50 [2, 3] was 23.7 µM and the IC50 (K562; [4]) was > 50 µM.
Compound CC(=O)O[C@H]1/C=C(/C)[C@H](OC(=O)c2ccc(O)cc2)C/C=C(\C)CCCC1(C)C [JUNIFERININ] has an IC50 [1] of 30.7 µM, an IC50 [2, 3] of 18.6 µM and an IC50 (Raji) of 13 µM. For the same compound, the IC50 (K562; [4]) was 33 µM.
For COc1cc(C(=O)O[C@@H]2C/C=C(\C)CCCC(C)(C)[C@@H](O)/C=C\2C)ccc1O [JUNIFERIN], the IC50 [2, 3] was 29 µM and the IC50 (K562; [4]) was > 50 µM.
In the case of C/C=C(/C)C(=O)O[C@@H]1C/C=C(\C)CCCC(C)(C)[C@@H](O)/C=C\1C [LYCIFERIN A], the IC50 ([2]; da1-3b) is reported as “Not Active” and the IC50 (K562; k562) is reported as “Not Active”.
With C/C=C(/C)C(=O)O[C@@H]1C/C=C(\C)CCCC(C)(C)[C@@H](OC(C)=O)/C=C\1C [LYCIFERIN B] the IC50 [2, 3] was 45 µM and the IC50 (K562; [4]) was > 50 µM.
For C/C1=C/[C@H](O)C(C)(C)CCC/C(C)=C/C[C@H]1OC(=O)c1ccccc1 [LYCIFERIN C], the IC50 ([2]; da1-3b) was “Not Active” and the IC50 (K562; k562) was “Not Active”.
With CC(=O)O[C@H]1/C=C(/C)[C@H](OC(=O)c2ccccc2)C/C=C(\C)CCCC1(C)C [LYCIFERIN D] the IC50 [2, 3] was 45 µM and the IC50 (K562; [4]) was > 50 µM.
For COc1cc(C(=O)O[C@@H]2C/C=C(\C)CCCC(C)(C)[C@@H](OC(C)=O)/C=C\2C)ccc1O [LYCIFERIN E], the IC50 [2, 3] was 20.1 µM and the IC50 (K562; [4]) was 41.5 µM.
In the case of C=C1/C=C/C(C)(C)[C@H](OC(=O)c2ccc(O)c(OC)c2)CC/C(C)=C/CC1 [VANILLOYL FERVANOL], the IC50 ([2]; da1-3b) is reported as “Not Active” and the IC50 (K562; k562) is reported as “Not Active”.
